# Measurements from different studies.
# Each line is one published result; the experiments were not run side by side.
# Target: G protein-coupled receptor kinase 6 (GRK6, Homo sapiens, UniProt P43250)
SMILES,assay,conditions,measurement,value
CCCOc1ccc(OC)c(F)c1C(=O)c1ccc(C(=O)N[C@@H]2CNC[C@H]2NC(=O)c2ccc3[nH]ncc3c2)cc1,"enzyme activity, inhibitor",10 µM,remaining activity,104%
O=C1Nc2ccc(Cl)cc2C1=Cc1cc(Cl)c(O)c(Cl)c1,cell-free assay,0.5 µM,remaining signal,89.6%
CCCS(=O)(=O)Nc1ccc(F)c(C(=O)c2c[nH]c3ncc(-c4ccc(Cl)cc4)cc23)c1F,"enzyme activity, inhibitor",1 µM,inhibition,< 10%
Cc1ccc(NC(=O)c2ccc(C)c(C(F)(F)F)c2)cc1C#Cc1nn(C2CCC(O)CC2)c2ncnc(N)c12 (stereo not shown),cell-free assay,10 µM,remaining signal,100%
Cc1ccc(Nc2nccc(N(C)c3ccc4c(C)n(C)nc4c3)n2)cc1S(N)(=O)=O,"enzyme activity, inhibitor",0.3 µM,inhibition,11%
COc1cc2ncnc(Nc3ccc(Oc4ccccc4)c(C)c3C)c2cc1OC,"enzyme activity, inhibitor",1 µM,inhibition,-2%
Cc1sc(C(=O)NC2COC2)cc1-n1cc(NC(=O)Nc2c(F)cccc2Cl)cn1,"enzyme activity, inhibitor",10 µM,remaining activity,91.5%
CCN(CC)c1ccc(C2=NNC(=O)CC2C)cc1[N+](=O)[O-] (stereo not shown),"enzyme activity, inhibitor",10 µM,remaining activity,105%
CC(C)(C)c1nc2c(s1)c1nc(N)ncc1c1ccc(NS(=O)(=O)c3c(F)cccc3F)c(F)c12,"enzyme activity, inhibitor, radiometric",1 µM,remaining activity,76%
CNC(=O)c1cc(Oc2ccc(NC(=O)Nc3ccc(Cl)c(C(F)(F)F)c3)cc2)ccn1,"enzyme activity, inhibitor",10 µM,inhibition,1%
CC(C)(O)[C@H]1CC[C@H](Nc2ccc3ncc(-c4cccc(C(F)(F)F)c4)n3n2)CC1,"enzyme activity, inhibitor",1 µM,remaining activity,90.6%
CCN(CC)CCNC(=O)c1c(C)[nH]c(/C=C2\C(=O)Nc3ccc(F)cc32)c1C,"enzyme activity, inhibitor",0.3 µM,inhibition,31%
COc1cc(Cl)c(C(=O)N[C@@H](CN[C@H]2CC[C@@H](N)CC2)Cc2ccc(C#N)cc2)cc1-c1ccc(CN[C@H](C)c2ccc(C)cc2)o1,"enzyme activity, inhibitor",1 µM,remaining activity,100%
